Reference: ChEMBL document CHEMBL3046488, “Synthesis of 3-(4-Bromobenzyl)-5-(aryl methylene)-5H-furan-2-ones and their activity as inhibitors of the photosynthetic electron transport chain” (2007)
Active and inactive are the calls of the source. No cut-off for these calls is given here.

Tests used:
[1] = test system: Auxenochlorella protothecoides; assay: In vivo inhibition of photosynthetic activity in intact Auxenochlorella protothecoides ATCC 30411 cells assessed as light-driven oxygen evolution rate at 100 uM measured at 24 degC every 15 sec upto 8 min by polarographic analysis in presence of 0.001% Triton X-100 (reference value: 100 +/-5.1%); type: functional; parameters: scale not given: the % may be the effect or the level left
[2] = test system: Auxenochlorella protothecoides; assay: In vivo inhibition of photosynthetic activity in intact Auxenochlorella protothecoides ATCC 30411 cells assessed as light-driven oxygen evolution rate at 100 uM measured at 24 degC every 15 sec upto 8 min by polarographic analysis in absence of detergent (reference value: 100 +/-5.9%); type: functional; parameters: scale not given: the % may be the effect or the level left
[3] = test system: Spinacia oleracea; assay: In vitro inhibition of uncoupled electron transport in active intact chloroplast thylakoid membrane of Spinacia oleracea (spinach) leaves assessed as light-driven ferricyanide reduction at 10 uM measured at 24 degC at 30 secs intervals for 10 min (reference value: 100 +/-4.1%); parameters: scale not given: the % may be the effect or the level left
[4] = test system: Spinacia oleracea; assay: In vitro inhibition of phosphorylating electron transport in active intact chloroplast thylakoid membrane of Spinacia oleracea (spinach) leaves assessed as light-driven ferricyanide reduction at 10 uM measured at 24 degC at 30 secs intervals for 10 min (reference value: 100 +/-3.8%); parameters: scale not given: the % may be the effect or the level left
[5] = test system: Spinacia oleracea; assay: (§1) In vitro inhibition of basal rate of photosynthetic electron transport (Hill reaction) in active intact chloroplast thylakoid membrane of Spinacia oleracea (spinach) leaves assessed as inhibition of light-driven ferricyanide reduction at >10 uM measured at 24 degC at 30 secs intervals for 10 min
[6] = test system: Spinacia oleracea; assay: as §1, with “as” for “as inhibition of”, “10” for “>10”, “min (reference value: 100 +/-3.1%)” for “min”; parameters: scale not given: the % may be the effect or the level left
[7] = test system: Spinacia oleracea; assay: as §1, with “as” for “as inhibition of”, “5” for “>10”, “min (reference value: 100 +/-3.1%)” for “min”; parameters: scale not given: the % may be the effect or the level left
[8] = test system: Spinacia oleracea; assay: as §1, with “10” for “>10”, “min in presence of 0.25 to 1 mM uncoupler, NH4Cl” for “min”
In short: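 A fixed compound concentration was tested in the spinach thylakoid ferricyanide-reduction assay at increasing NH4Cl (uncoupler) levels. Activity is expressed as % of untreated samples containing the same amount of uncoupler, mean ± SE over at least six replications from two independent experiments.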

[9] = test system: Auxenochlorella protothecoides; assay: In vivo inhibition of photosynthetic activity in intact Auxenochlorella protothecoides ATCC 30411 cells assessed as light-driven oxygen evolution rate at 10 uM measured at 24 degC every 15 sec upto 8 min by polarographic analysis in presence of 0.001% Triton X-100 (reference value: 100 +/-5.1%); type: functional; parameters: scale not given: the % may be the effect or the level left
[10] = test system: Auxenochlorella protothecoides; assay: In vivo inhibition of photosynthetic activity in intact Auxenochlorella protothecoides ATCC 30411 cells assessed as light-driven oxygen evolution rate at 10 uM measured at 24 degC every 15 sec upto 8 min by polarographic analysis in absence of detergent (reference value: 100 +/-5.9%); type: functional; parameters: scale not given: the % may be the effect or the level left

| Compound | Activity [6] [%] | Activity [7] [%] | other results |
| --- | --- | --- | --- |
| O=C1OC(=Cc2ccc(F)cc2)C=C1Cc1ccc(Br)cc1 | 68.5 | 74 |  |
| O=C1O/C(=C\c2ccc3c(c2)OCO3)C=C1Cc1ccc(Br)cc1 | 91 | 91.1 |  |
| COc1cc(OC)c(/C=C2\C=C(Cc3ccc(Br)cc3)C(=O)O2)c(OC)c1 | 79.9 | 84.2 |  |
| O=C1OC(=Cc2ccccc2)C=C1Cc1ccc(Br)cc1 | 42.9 | 54.1 | Activity [1]: 74.2%; Activity [2]: 82.6%; inhibition [8]: inactive; Activity [3]: 95.6%; Activity [4]: 47.9%; inhibition [5]: inactive |
| O=C1OC(=Cc2cccc([N+](=O)[O-])c2)C=C1Cc1ccc(Br)cc1 | 66.9 | 72.6 |  |
| N#Cc1ccc(C=C2C=C(Cc3ccc(Br)cc3)C(=O)O2)cc1 | 101 | 100 |  |
| CN(C)C(=O)Nc1ccc(Cl)c(Cl)c1 [DCMU] | 4.9 | 6.8 | Activity [1]: 20.7%; Activity [9]: 32.2%; Activity [2]: 38.5%; Activity [10]: 49.9% |
| O=C1OC(=Cc2ccc(Cl)cc2)C=C1Cc1ccc(Br)cc1 | 89.4 | 94.1 |  |
| COc1ccc(OC)c(/C=C2\C=C(Cc3ccc(Br)cc3)C(=O)O2)c1 | 71 | 94.1 |  |

Now from value to molecule, other results behind:

| Activity [6] [%] | Activity [7] [%] | Compound | other results |
| --- | --- | --- | --- |
| 48.8 | 71.7 | O=C1OC(=Cc2ccc(C(F)(F)F)cc2)C=C1Cc1ccc(Br)cc1 | Activity [1]: 89.5%; Activity [2]: 94.5%; Activity [3]: 79.8%; Activity [4]: 52.1%; inhibition [5]: inactive |
| 69.7 | 72.8 | Cc1cccc(/C=C2\C=C(Cc3ccc(Br)cc3)C(=O)O2)c1 |  |
| 92 | 95.4 | O=C1OC(=Cc2ccc(Br)cc2)C=C1Cc1ccc(Br)cc1 |  |
| 91 | 94.7 | CN(C)c1ccc(C=C2C=C(Cc3ccc(Br)cc3)C(=O)O2)c(Cl)c1 |  |
